In experiment [1] the test system is biotinylated HIV-1 FSS RNA. Nature of the experiment: SPR binding kinetics, RNA immobilized on streptavidin-coated CM5 chip. Conditions: 1X PBS, 5 mM MgCl2, 0.005 % Tween-20, 1:1 global fit to six sensorgrams.
The subject of experiment [2] is HIV-1 FSS with single mutation in the loop region (entry 7). Nature of the experiment: Fluorescence titration, Table 1 entry 7. It is filed as binding. Conditions: entry 7, single mutation in the loop region.
The target of experiment [3] is unrelated RNA hairpin (entry 10). The following applies: Table 1 entry 10; compound immobilized on chip; previously reported; cited from earlier work.
Experiment [4] deals with DNA homolog of the HIV-1 FSS (entry 9). Nature of the experiment: Fluorescence titration, Table 1 entry 9. The experiment is classed as binding. In a few lines:
(§1)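 5′-Cy3-labelled oligonucleotide (400 or 500 nM) in 1X PBS pH 7.2 was heated to 65 °C for 4 min, MgCl2 was added, and the sample was cooled slowly to RT. Test compound was titrated in (100 nM–10 μM), with ≥10 min equilibration per addition. Excitation was 550 nm and emission was read at 564.1 nm. Dilution-corrected ΔFU was fit to a 1-site ligand-depletion model, with ≥2 titrations.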

Experiment [5] deals with HIV-1 FSS with multiple mutations in the loop region (entry 8). Nature of the experiment: Fluorescence titration, Table 1 entry 8. Conditions: entry 8, multiple mutations in the loop region. It is filed as binding.
Experiment [6] deals with unrelated RNA hairpin (entry 10). Nature of the experiment: Fluorescence titration, Table 1 entry 10. It is filed as binding. In a few lines:
as §1

Experiment [7] addresses unrelated RNA hairpin (entry 11). As to the kind of experiment: Fluorescence titration, Table 1 entry 11. The experiment is classed as binding. In outline:
as §1

Experiment [8] has as its target HIV-1 FSS RNA (upper stem-loop of the HIV-1 frameshift-stimulating RNA). Nature of the experiment: Fluorescence titration of compound into 5′-Cy3-labeled RNA. The experiment is classed as binding, HIV-1 (group M subtype D). The following applies: Table 2, average ± standard deviation of 3 replicate titrations.

Entries after “also recorded” stand apart in the source; their conditions may differ.

Take `NC[C@@H]1O[C@H](O[C@H]2[C@@H](O)[C@H](O[C@@H]3[C@@H](O)[C@H](N)C[C@H](N)[C@H]3O[C@H]3O[C@H](CN)[C@@H](O)[C@H](O)[C@H]3N)O[C@@H]2CO)[C@H](N)[C@@H](O)[C@@H]1O` [Neomycin, neomycin, reference compound]: in experiment [1], the “Association rate (kon)” value is “too rapid to determine accurately” and the “Dissociation rate (koff)” value is “too rapid to determine accurately”.
(Cys-Pro-Phe)2 (disulfide) [Compound 1]: the “reduction in the binding relative to HIV-1 FSS” value is reported as 2 fold in experiment [2] and 4 fold in experiment [5]. The “Binding constant (KD), SPR” value in experiment [3] was “No binding”. For the same compound, the “Binding constant (KD), Solution” value in experiment [4], in experiment [6] and in experiment [7] was “No saturable binding” in each case. The “Association rate (kon)” value in experiment [1] was found to be 1790 M⁻¹ s⁻¹. The “Dissociation rate (koff)” value in experiment [1] turned out to be 0.0141 s⁻¹.
With (Cys-Pro-Phe)2 (disulfide) [Compound 5], the KD result in experiment [8] is listed as “completely ablated binding; also recorded: No Binding”.

The values above are taken from paper PMC2928052 (Journal of medicinal chemistry, 2010).
